Series [1] relates to B16-BL6. Briefly: Growth inhibition of mouse B16-BL6 cells incubated for 72 hrs by MTT assay. The following applies: B16-BL6, 72 h. Type of series: functional.
Series [2] in a line: Selectivity ratio of GI50 for human PBL cells to GI50 for human Jurkat cells incubated for 72 hrs by MTT assay. An outline of the steps:
(§1)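 Leukemia cells (CEM, DND-41, Jurkat) were grown in RPMI-1640 at 8×10³ cells/well and left 18 h. Donor PBL were gradient-separated, held overnight in RPMI-1640/10% FBS, and non-adherent cells set at 5×10^5 cells/mL without PHA (resting). Both were exposed 72 h to graded concentrations, read by MTT. The ratio is PBL GI50 over leukemia GI50.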

Series [3] is described as follows: Metabolic stability in human liver microsomes assessed as parent compound decline at 10 uM incubated for 60 mins in presence of NADPH by HPLC analysis. Type of series: ADME, Microsome. As to conditions: read-out: Drug degradation. In a few lines:
(§2)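 Compound (10 µM) was incubated 0 or 60 min at 37 °C with pooled HLMs (1 mg/mL), with or without 1 mM NADPH, or in buffer only (0.1 M KH2PO4 pH 7.4). Reactions were stopped with ice-cold acetonitrile. Remaining parent was measured by HPLC-fluorescence relative to 0 min; mean ± SD, n = 3.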

Series [4] concerns the target Tubulin (Bos taurus) (UniProt Q6B856+Q862L2+Q862F3). The series is described as follows: Inhibition of [3H]colchicine binding to bovine brain tubulin at 5 uM relative to control. An outline of the steps:
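Bovine brain tubulin at 1 µM was incubated with 5 µM [3H]colchicine and the test compound at 5 µM. Inhibition of colchicine binding was measured relative to a control.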

The nature of series [5]: Growth inhibition of human DND41 cells incubated for 72 hrs by MTT assay. Type of series: functional. The following applies: DND41, 72 h. An outline of the steps: (§3)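 Leukemia lines were grown in RPMI-1640; the CEM^Vbl-100 medium also contained 100 ng/mL vinblastine. Cells were seeded at 8 × 10³ per well and left 18 h at 37 °C, 5% CO2. Medium was then replaced with fresh medium holding graded compound concentrations (DMSO stocks), in triplicate, for 72 h. Viability was read by MTT, and GI50 = concentration inhibiting proliferation 50%.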
(In general: Tetrazolium dyes change colour on reduction, which living cells bring about.)

The subject of series [6] is Jurkat. The series is described as follows: Growth inhibition of human Jurkat cells incubated for 72 hrs by MTT assay. Type of series: functional. An outline of the steps:
as §3

Series [7] in a line: Selectivity ratio of GI50 for human PBL cells to GI50 for human CEM cells incubated for 72 hrs by MTT assay. Type of series: functional. In a few lines:
as §1

Series [8] relates to RS4-11. Briefly: Growth inhibition of human RS4:11 cells incubated for 72 hrs by MTT assay. Type of series: functional. The following applies: RS4-11, 72 h. In a few lines:
as §3

Series [9] is described as follows: Growth inhibition of multidrug-resistant human CEM/VBL100 cells incubated for 72 hrs by MTT assay. The following applies: CEM/VBL100, 72 h. Type of series: functional. An outline of the steps:
as §3

Series [10] has as its system HT-29. Briefly: Growth inhibition of human HT-29 cells incubated for 72 hrs by MTT assay. Type of series: functional. As to conditions: HT-29, 72 h.
Series [11] can be described thus: Selectivity ratio of GI50 for PHA-stimulated human PBL cells to GI50 for human Jurkat cells incubated for 72 hrs by MTT assay. In a few lines:
(§4)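 Leukemia cells (CEM, DND-41, Jurkat) were grown in RPMI-1640 at 8×10³ cells/well and left 18 h. Donor PBL were gradient-separated, held overnight, and non-adherent cells set at 5×10^5 cells/mL with 2.5 µg/mL PHA. Both were exposed 72 h at 37 °C to graded compound concentrations, read by MTT. The ratio is PBL GI50 over leukemia GI50.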

The subject of series [12] is CCRF-CEM. Briefly: Growth inhibition of human CEM cells incubated for 72 hrs by MTT assay. Type of series: functional. In a few lines: as §3
Series [13] addresses Tubulin (Bos taurus, UniProt Q6B856+Q862L2+Q862F3). Briefly: Inhibition of bovine brain tubulin polymerization preincubated for 15 mins followed by GTP addition and measured for 20 mins by turbidimetry-based spectrophotometric method. An outline of the steps:
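Bovine brain tubulin (10 µM) was preincubated with varying compound concentrations in 0.8 M monosodium glutamate, pH 6.6, for 15 min at 30 °C, then cooled to 0 °C. GTP was added to 0.4 mM final and the mix warmed to 30 °C. Turbidity was followed at 350 nm. IC50 = concentration inhibiting extent of assembly 50% after 20 min.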

Series [14] has as its system B16-BL6. The series is described as follows: Antitumour activity against mouse B16-BL6 cells allografted in C57BL/6 mouse assessed as reduction in tumor mass at 7.5 mg/kg, ip administrated every other day relative to control. Type of series: functional. In a few lines:
(§5)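 Male C57BL/6 mice (six weeks old) got 2.5×10^5 BL6-B16 murine melanoma cells s.c. in the dorsolateral flank, in PBS. Once tumors were measurable (about 100 mm³), mice were randomized and given drug i.p. every other day in 50 µL DMSO. Vehicle (DMSO) group served as control. Tumor volume = (D × d²)/2; tumor weight taken at end. 5 animals per group, mean ± SEM.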

The test system of series [15] is MDA-MB-468. The series is described as follows: Growth inhibition of human MDA-MB-468 cells incubated for 72 hrs by MTT assay. As to conditions: MDA-MB-468, 72 h. Type of series: functional.
Series [16] in a line: Selectivity ratio of GI50 for PHA-stimulated human PBL cells to GI50 for human CEM cells incubated for 72 hrs by MTT assay. An outline of the steps: as §4
Series [17] relates to HL-60. Briefly: Growth inhibition of human HL60 cells incubated for 72 hrs by MTT assay. Type of series: functional. The following applies: HL-60, 72 h. In a few lines: as §3
The nature of series [18]: Growth inhibition of PHA-stimulated human PBL cells incubated for 72 hrs by MTT assay. Type of series: cell-based. The following applies: PHA-stimulated PBL cells (peripheral blood lymphocytes). In a few lines: (§6)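 PBL from healthy donors were isolated on a Lymphoprep gradient, held overnight in RPMI-1640 with 10% FBS, and the non-adherent cells resuspended at 5 × 10^5 cells/mL. Proliferating cultures got 2.5 µg/mL PHA; resting cultures got none. Compound was added at several concentrations for 72 h and viability read by MTT. GI50 reported as mean ± SEM of three experiments.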

A short description of series [19]: Selectivity ratio of GI50 for human PBL cells to GI50 for human DND41 cells incubated for 72 hrs by MTT assay. In a few lines:
as §1

Series [20] is described as follows: Growth inhibition of human PBL cells incubated for 72 hrs by MTT assay. As to conditions: PBL cells (peripheral blood lymphocytes). Type of series: cell-based. In a few lines:
as §6

The nature of series [21]: Selectivity ratio of GI50 for PHA-stimulated human PBL cells to GI50 for human DND41 cells incubated for 72 hrs by MTT assay. An outline of the steps:
as §4

In series [22] the test system is MCF7. The series is described as follows: Growth inhibition of human MCF7 cells incubated for 72 hrs by MTT assay. Type of series: functional. As to conditions: MCF7, 72 h.
Series [23] relates to MDA-MB-231. Briefly: Growth inhibition of human MDA-MB-231 cells incubated for 72 hrs by MTT assay. The following applies: MDA-MB-231, 72 h. Type of series: functional.
A short description of series [24]: Toxicity in C57BL/6 mouse allografted with mouse B16-BL6 cells assessed as change in body weight at 3 to 7.5 mg/kg, ip administrated every other day. Type of series: organism-based. As to conditions: in vivo. An outline of the steps: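 Male six-week-old C57BL/6 mice were given BL6-B16 murine melanoma cells subcutaneously in the dorsolateral flank in PBS. Once tumours reached about 100 mm³, mice were randomised and dosed intraperitoneally every other day with 3.0 or 7.5 mg/kg in DMSO, or vehicle alone. Body weight change was followed; 5 animals per group, mean ± SEM.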

For series [25], the system named is HeLa. The series is described as follows: Growth inhibition of human HeLa cells incubated for 72 hrs by MTT assay. Type of series: functional.
Series [26] deals with B16-BL6. Briefly: Antitumour activity against mouse B16-BL6 cells allografted in C57BL/6 mouse assessed as reduction in tumor mass at 3 mg/kg, ip administrated every other day relative to control. Type of series: functional. An outline of the steps: as §5
Series [27] can be described thus: Metabolic stability in human liver microsomes assessed as parent compound decline at 10 uM incubated for 60 mins in absence of NADPH by HPLC analysis. Type of series: ADME, Microsome. As to conditions: read-out: Drug degradation. An outline of the steps:
as §2
In general terms: Liver microsomes are vesicles of endoplasmic reticulum, rich in cytochrome P450 enzymes.

Series [28] deals with B16-BL6. Briefly: Antitumour activity against mouse B16-BL6 cells allografted in C57BL/6 mouse assessed as reduction in tumor mass at 30 mg/kg, ip administrated every other day relative to control. Type of series: functional. In a few lines: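 Six-week-old male C57BL/6 mice received BL6-B16 murine melanoma cells subcutaneously in the dorsolateral flank, suspended in PBS. Once tumors reached about 100 mm³, the mice were randomised and dosed intraperitoneally every other day, with the drug dissolved in DMSO; controls received DMSO vehicle. Tumors were measured in two dimensions, V=(D x d²)/2, and weighed at the end. Five mice per group; mean ± SEM.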

Structures are written as SMILES.

The GI50 is the concentration giving 50% growth inhibition. A low value points to greater sensitivity of the cells. As a reminder, the inhibition is the percentage by which the read-out fell short of the control. A low value points to a response near the control. Usually IC50 stands for the concentration needed to halve the response being measured. Broadly, the inhibition in vivo is the drop in the measured response relative to a control, in per cent.

Turning to `O=C(c1ccccc1)n1ccc2c3c(=O)cc(-c4cccc(F)c4)[nH]c3ccc21`, the GI50 was determined as 18 nM in series [1]; 10.2 nM in [5]; 32.4 nM in [6]; 56 nM in series [8]; 36 nM in [9]; 402 nM in series [10]. Further, the GI50 in series [12] came to 44 nM; in series [15], 871 nM; in [17] it was 15.1 nM; in [22], 103 nM; in series [23] it was 454 nM; in series [25], 13.3 nM. In addition, the RatioGI50 in series [2], in [7], in series [11], in series [16], in series [19] and in series [21] was 10000 - 30000 in each case. Also, the metabolised at 1 h, 10 µM in series [3] and in series [27] was 20% each time. This molecule also came in with an inhibition in series [4] of 70%. The concentration for half-maximal inhibition (IC50) in series [13] was found to be 380 nM. In addition, the inhibition in vivo at 7.5 mg/kg in series [14] came out at 58.4%. Besides, the GI50 at 72 h in series [18] was 17600 nM; in series [20], 45600 nM. In addition, the Activity entry in series [24] is listed as “Non-Toxic”. The inhibition in vivo at 3 mg/kg in series [26] was determined as 16.7%.
As to `COc1ccc(/C=C\c2cc(OC)c(OC)c(OC)c2)cc1OP(=O)(O)O` [FOSBRETABULIN DISODIUM], the inhibition in vivo at 30 mg/kg in series [28] came out at 31.3%.

For the origin of these results see ChEMBL document CHEMBL4334446, “Evaluating the effects of fluorine on biological properties and metabolic stability of some antitubulin 3-substituted 7-phenyl-pyrroloquinolinones” (Eur J Med Chem, 2019).
